In publication PMC7771250 (ACS Infectious Diseases, 2020):
Like-named read-outs stand apart in the source and are kept apart here.

Assays:
Vero E6 cells [1] = conditions: Vero E6, OpenData Portal screening data, Figure S14; cited from earlier work
SARS-CoV-2 [2] = conditions: Vero E6, OpenData Portal screening data, Figure S14; cited from earlier work
[3] = cited from earlier work; for T1/2: 85 (chloroquine)
LC3B [4] = test: LC3B immunostaining autophagy assay, average of four cell lines; assay type: cell-based; conditions: for EC50: 16 h, read-out: autophagy EC50
SARS-CoV-2 [5] = conditions: similar CPE assay with SARS-CoV-2 in Vero E6 cells; cited from earlier work
in vitro = conditions: human
SARS-CoV-2 [6] = test: microbe, parasite or virus in culture; assay type: cell-based, SARS CoV-2 (USA_WA1/2020); conditions: Severe acute respiratory syndrome coronavirus 2, Vero C1008, 72 h, read-out: CPE EC50, Vero E6, 72 h; table: mean ± confidence interval
Vero E6 cells [7] = conditions: for cell toxicity in the CPE counter assay: Vero E6, up to 30.0 μM; for CC50: read-out: CPE CC50, uninfected Vero E6, 72 h; for cytotoxicity (reduction of cell viability): at 30.0 μM
[8] = test system: SARS-CoV-2 spike pseudotyped particle (PP); test: microbe, parasite or virus in culture; assay type: cell-based; conditions: Severe acute respiratory syndrome coronavirus 2, HEK-293T, 48 h, read-out: PP EC50
Vero E6 cells [9] = test: Cell; assay type: cell-based, monkey
acidic organelles = test: LysoTracker Deep Red staining in Vero E6 cells; assay type: cell-based, monkey
LC3B [10] = test: LC3B immunostaining autophagy assay in Vero E6 cells; assay type: cell-based, monkey; conditions: Vero E6, about 16 h; for LC3B spot accumulation: 50 to 0.02 μM
Outline: (§1)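 Cells were seeded overnight to 60% confluence and dosed at 8 points, 1:3 from 50 μM to 0.02 μM. They were fixed in ice-cold methanol for 10 min at −30 °C, blocked, and stained with rabbit anti-LC3B for 2 h at RT, AlexaFluor-647 anti-rabbit for 1 h, and Hoechst. Six fields per well were imaged. Spot count was normalized to DMSO (0%) and a reference (100%). Points with viability below 20% were excluded.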

Vero E6 cells [11] = conditions: drug-repurposing screen in Vero E6 cells; cited from earlier work
[12] = cited from earlier work
LC3B [13] = test: LC3B immunostaining autophagy assay in Huh-7.5 cells; assay type: cell-based, human
Outline: as §1

SARS-CoV-2 [14] = assay type: cell-based; conditions: EpiAirway, positive control
[15] = test system: human bronchial epithelial cells; conditions: LDH release, 24 and 96 h

In the case of `CO/C1=C\C(C)=C\[C@@H](C)[C@@H](O)[C@@H](C)C/C(C)=C/C=C/[C@H](OC)[C@@H]([C@@H](C)[C@@H](O)[C@H](C)[C@@]2(O)C[C@@H](O)[C@H](C)[C@@H](C(C)C)O2)OC1=O` [Bafilomycin A1], the “cytotoxicity” value (Vero E6 cells [1]) is given as “highly cytotoxic” and the “SARS-CoV-2 CPE inhibition” value (SARS-CoV-2 [2]) is given as “able to block SARS-CoV-2 CPE at nontoxic nanomolar concentrations”.

For `CC(C)(O)CNc1ncc(-c2ccnc(Nc3ccnc(Cl)c3)n2)c(CC2CC2)n1` [VPS34-IN-1], the “cytotoxicity” value (Vero E6 cells [1]) is given as “cytotoxicity was observed at higher concentrations” and the “SARS-CoV-2 CPE inhibition” value (SARS-CoV-2 [2]) is given as “potently inhibited the SARS-CoV-2 CPE at concentrations that were not cytotoxic”.

For `CCN(CC)CCCC(C)Nc1ccnc2cc(Cl)ccc12` (centres unmarked) [chloroquine], the T1/2 ([3]; 86 (hydroxychloroquine)) is listed as 30 to 60 days, the plasma bound [3] is listed as 50–70% and the EC50 (LC3B [4]) is listed as 3.29 ± 1.86 µM. For the same molecule, the EC50 (SARS-CoV-2 [5]) was 42 µM, the CC50 (in vitro) was 12 ± 0.51 µM and the EC50 (SARS-CoV-2 [6]) was 2.01 µM. For the same molecule, the “cell toxicity in the CPE counter assay” value (Vero E6 cells [7]) was “no associated cell toxicity”, the CC50 (Vero E6 cells [7]) was greater than 30 µM and the EC50 [8] was 1.37 ± 0.1 µM.

In the case of `CN(C)CCCN1c2ccccc2CCc2ccc(Cl)cc21` [clomipramine], the “Vd” value [3] is given as “high Vd”, the “LC3B increase across the cell lines” value (LC3B [4]; Vero E6, HeLa, HEK293T, Huh-7.5) is given as “effective in increasing LC3B in all cell lines except for Vero E6” and the CC50 (in vitro) is given as 18.6 ± 0.29 µM. For the same molecule, the “cytotoxicity on the basis of nuclei counts” value (Vero E6 cells [9]; Vero E6, at 50 μM) was “not cytotoxic”, the “LysoTracker staining” value (acidic organelles) was “dramatic elevations in LysoTracker relative spot intensity” and the “increase of LC3B spot count” value (LC3B [10]; normalized to DMSO (0%) and CQ (100%)) was 40%. For the same molecule, the CC50 (Vero E6 cells [11]) was greater than 30 µM, the “cytotoxicity (reduction of cell viability)” value (Vero E6 cells [7]; Vero E6) was “less than 20%” and the CC50 (Vero E6 cells [7]) was greater than 30 µM.

In the case of `CCN(CC)CCNc1ccc(CO)c2sc3ccccc3c(=O)c12` [hycanthone], the EC50 (LC3B [4]) is reported as 7.35 ± 4.7 µM, the CC50 (in vitro) is reported as 11.7 ± 0.49 µM and the cells killed (Vero E6 cells [9]; Vero E6, at 50 μM) is reported as “approximately 60%”. The “LC3B spot accumulation” value (LC3B [10]) was “maximal spot counts”, the EC50 (SARS-CoV-2 [6]) was 5.79 ± 0.26 µM and the “absorption” value ([12]; monkey) was “well-absorbed in monkey”. The T1/2 ([12]; species not given, human data lacking) was 0.12 to 0.21 days, the “cytotoxicity (reduction of cell viability)” value (Vero E6 cells [7]; Vero E6) was roughly 100% and the EC50 [8] was 1.88 ± 0.08 µM.

In the case of `CCN(CCO)CCCC(C)Nc1ccnc2cc(Cl)ccc12` (centres unmarked) [hydroxychloroquine], the T1/2 ([3]; 86 (hydroxychloroquine)) is listed as roughly 40 days, the “absorption” value ([3]; ref 82 (clomipramine), 86 (hydroxychloroquine)) is listed as “rapid and complete absorption” and the EC50 (LC3B [4]) is listed as 6.55 ± 6.67 µM. The EC50 (SARS-CoV-2 [5]) was 9.21 µM, the CC50 (in vitro) was 16.7 ± 20.3 µM and the EC50 (SARS-CoV-2 [6]) was 4.47 µM. The “cell toxicity in the CPE counter assay” value (Vero E6 cells [7]) was “no associated cell toxicity”, the CC50 (Vero E6 cells [7]) was greater than 30 µM and the EC50 [8] was 2.19 ± 0.07 µM.

For `OC(c1cc(C(F)(F)F)nc2c(C(F)(F)F)cccc12)C1CCCCN1` (centres unmarked) [mefloquine], the EC50 (SARS-CoV-2 [5]) is given as 7.11 µM, the EC50 (LC3B [13]; Homo sapiens, Huh7.5, read-out: autophagy EC50) is given as 7.3 µM and the “LC3B spot counts” value (LC3B [13]; Huh-7.5) is given as “increased LC3B spot counts even at low concentrations”. For the same molecule, the CC50 (in vitro) was 5.4 ± 0.01 µM, the “cytotoxicity on the basis of nuclei counts” value (Vero E6 cells [9]; Vero E6, at 50 μM) was “completely toxic” and the “toxicity in the LysoTracker assay” value (Vero E6 cells [9]; Vero E6, highest concentration (50 μM)) was “toxic at the highest concentration”. For the same molecule, the “LysoTracker staining” value (acidic organelles) was “dramatic elevations in LysoTracker relative spot intensity”, the “LC3B spot accumulation” value (LC3B [10]) was “ineffective at inducing LC3B spot accumulation” and the CC50 (Vero E6 cells [11]) was greater than 18.5 µM. For the same molecule, the EC50 (SARS-CoV-2 [6]) was 3.85 ± 0.24 µM, the cytotoxicity (Vero E6 cells [7]; at 15.0 to 30.0 μM, Vero E6) was 100% and the EC50 [8] was 8.84 ± 0.64 µM.

With `CCC(CC)COC(=O)[C@H](C)N[P@](=O)(OC[C@H]1O[C@@](C#N)(c2ccc3c(N)ncnn23)[C@H](O)[C@@H]1O)Oc1ccccc1` [remdesivir] the “reduction of viral titers” value (SARS-CoV-2 [14]) was “highly effective in reducing viral titers”, the “cytotoxicity in EpiAirway” value [15] was “without any cytotoxicity” and the EC50 (SARS-CoV-2 [6]) was 7.04 µM. The “cell toxicity in the CPE counter assay” value (Vero E6 cells [7]) was “no apparent cytotoxicity”.
